According to ChEMBL document CHEMBL2040743, “Pipestelides A-C: cyclodepsipeptides from the Pacific marine sponge Pipestela candelabra” (J Nat Prod, 2012):
pIC50: −log10 of the molar value.

Tests used:
KB [1] = assay: Growth inhibition of human KB cells after 72 hrs by CellTiter 96 assay; type: functional, cell-based
How it was run: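 NCI KB cells in D-MEM with 10% fetal calf serum and antibiotics, 5% CO2. 600 cells/well, dosed 24 h after plating from DMSO stocks, 1% DMSO final. Tested from 5 nM to 100 μM for 72 h, then 3 h at 37 °C with MTS reagent and A490 read. IC50 taken from separate duplicate experiments, values given individually.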

KB [2] = assay: Inhibition of cell proliferation of human KB cells at 10 uM after 72 hrs by CellTiter assay; type: functional
How it was run: (§1)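 KB cells from NCI grown in D-MEM with 10% fetal calf serum and antibiotics under 5% CO2. 600 cells/well, compound in DMSO added 24 h after seeding (1% DMSO final), exposure 72 h. MTS reagent for 3 h at 37 °C, A490. % inhibition = (1 − OD treated/OD DMSO control) × 100, mean ± SE of triplicates.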

KB [3] = assay: Inhibition of cell proliferation of human KB cells at 1 uM after 72 hrs by CellTiter 96 assay; type: functional; how it was run: as §1

| Compound | pIC50 (KB [1]) | inhibition at 10 µM (KB [2]) [%] | inhibition at 1 µM (KB [3]) [%] |
| --- | --- | --- | --- |
| CC[C@H]1NC(=O)[C@@H](C)C/C(C)=C/[C@H](C)C[C@H](C)OC(=O)C[C@H](c2ccc(O)cc2)NC(=O)[C@@H](Cc2c(Br)[nH]c3ccccc23)N(C)C1=O [JASPAMIDE D] | 8.36 | 100 | 100 |
| C/C1=C\[C@H](C)C[C@H](C)OC(=O)C[C@H](c2ccc(O)cc2)NC(=O)[C@@H](Cc2c(Br)[nH]c3ccccc23)N(C)C(=O)[C@H](CO)NC(=O)[C@@H](C)C1 [JASPAMIDE E] | 6.92 | 100 | 100 |
| C/C1=C\[C@H](C)C[C@H](C)OC(=O)C[C@H](c2ccc(O)cc2)NC(=O)[C@@H](Cc2c(Br)[nH]c3ccccc23)N(C)C(=O)[C@H](C)NC(=O)[C@@H](C)C1O (stereo partly drawn) [JASPAMIDE K] | 5.47 | 100 | 100 |
| C[C@@H]1NC(=O)[C@@H](C)C/C(CO)=C/[C@H](C)C[C@H](C)OC(=O)C[C@H](c2ccc(O)cc2)NC(=O)[C@@H](Cc2c(Br)[nH]c3ccccc23)N(C)C1=O [JASPAMIDE L] | 6.67 | 99 | 100 |
| C/C1=C\[C@H](C)C[C@H](C)OC(=O)C[C@H](c2ccc(O)cc2)NC(=O)[C@@H](Cc2c(Br)[nH]c3ccccc23)N(C)C(=O)[C@H](C)NC(=O)[C@@H](C)C1 [JASPAMIDE] | 7.89 | 100 | 99 |
| C=C1C[C@H](C)C(=O)N[C@@H](C)C(=O)N(C)[C@H](Cc2c(Br)[nH]c3ccccc23)C(=O)N[C@@H](c2ccc(O)cc2)CC(=O)O[C@@H](C)C[C@@H](C)C1=O [JASPLAKINOLIDE B] | 7.54 | 99 | 99 |
| C=C1C[C@H](C)C(=O)N[C@@H](C)C(=O)N(C)[C@H](Cc2c(Br)[nH]c3ccccc23)C(=O)N[C@@H](c2ccc(O)cc2)CC(=O)O[C@@H](C)C[C@@H](C)[C@H]1O [JASPLAKINOLIDE CA] |  | 80 | 0 |
| C=C1C[C@H](C)C(=O)N[C@@H](C)C(=O)N(C)[C@H](Cc2c(Br)[nH]c3ccccc23)C(=O)N[C@@H](c2ccc(O)cc2)CC(=O)O[C@@H](C)C[C@@H](C)[C@@H]1O [JASPLAKINOLIDE CB] |  | 100 | 75 |
| C/C(=C\[C@H](C)C[C@H](C)O)C[C@H](C)C(=O)N[C@@H](C)C(=O)N(C)[C@H](Cc1c(Br)[nH]c2ccccc12)C(=O)N[C@H](CC(=O)O)c1ccc(O)cc1 [JASPLAKINOLIDE Z1] |  | 30 |  |
| C/C1=C\[C@H](C)C[C@H](C)OC(=O)C[C@H](c2ccc(O)c(Br)c2)NC(=O)[C@@H](Cc2c(Br)[nH]c3ccccc23)N(C)C(=O)[C@H](C)NC(=O)[C@@H](C)C1 [PIPESTELIDE A] | 7.00 | 100 | 100 |
| C/C1=C/[C@H](C)C(=O)N[C@@H](C)C(=O)N(C)[C@H](Cc2c(Br)[nH]c3ccccc23)C(=O)N[C@@H](c2ccc(O)cc2)CC(=O)O[C@@H](C)C[C@@H](C)[C@H]1O [PIPESTELIDE B] |  | 100 | 0 |
